Activity calls are given as the source filed them. The rule behind the calls is not given here.
Key:
MCF7 = test: Antiproliferative activity against human MCF7 cells after 48 hrs by MTT assay; type: functional, cell-based; conditions: MCF7, 48 h
Outline: (§1)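 Cells grown in RPMI1640 with 10% FBS at 37 °C, 5% CO₂; plated 5000 per well, 4 h attachment, then exposed to a range of compound concentrations for 48 h. 0.5% MTT added for 4 h, formazan dissolved in DMSO, absorbance read at 570 nm.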

HeLa [1] = test: Anti-invasive activity against human HeLa cells at 1 uM after 24 hrs using crystal violet staining by inverted microscopic based transwell chamber assay; type: functional, cell-based
Outline: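 Transwell chambers, 8 μm pore, upper side precoated with Matrigel. 1×10⁵ HeLa cells seeded with compound (1 μM) in RPMI1640 with 1% FBS; lower chamber 10% FBS as chemoattractant. After 24 h at 37 °C, non-invaded cells swabbed off; membranes methanol-fixed 10 min, stained 0.5% crystal violet, counted microscopically.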

HUVEC = test: Anti-angiogenic activity against HUVEC assessed as reduction in tube formation at 1 uM after 8 hrs by inverted microscopic method; type: functional, cell-based; conditions: Homo sapiens
Outline: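 Matrigel-coated wells gelled 30 min at 37 °C, 5% CO₂; 1×10⁵ HUVECs per well seeded in growth medium together with compound at 1 μM, vehicle control included. Incubated 8 h at 37 °C, 5% CO₂; capillary-like tube networks imaged under inverted microscope and quantified.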

HeLa [2] = test: Antiproliferative activity against human HeLa cells after 48 hrs by MTT assay; type: functional, cell-based; outline: as §1
K562 = test: Antiproliferative activity against human K562 cells after 48 hrs by MTT assay; type: functional, cell-based; conditions: K562, 48 h; outline: as §1
HeLa [3] = test: Anticlonogenic activity against human HeLa cells treated for 24 hrs measured after 2 weeks by crystal violet staining based inverted microscopic method; type: functional, cell-based
Outline: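 HeLa cells seeded at 500 per well, exposed to compound 24 h, then grown 2 weeks at 37 °C, 5% CO₂. Washed with PBS, methanol-fixed 15 min, stained 0.1% crystal violet 10 min; colonies of more than 50 cells counted under inverted microscope to give inhibition rate.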

Mus musculus [4] = test: Toxicity in Kunming mouse xenografted with […] assessed as decrease in body weight at 100 mg/kg/day, ig once daily for 10 days; type: organism-based; conditions: in vivo, po, 240 h
Outline: (§2)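 Female Kunming mice (20±2 g, 4–6 weeks), 10 per group, inoculated subcutaneously with H22 cells (4×10⁷/mL) on day 0. Compound 100 mg/kg/day given intragastrically once daily for 10 days; vehicle PBS with 5% DMSO. Body weight recorded before each dose; survival monitored daily.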

HeLa [5] = test: Nitric oxide releasing activity in human HeLa cells assessed as nitrite accumulation at 100 uM after 5 hrs by Griess reagent based colorimetric assay; type: ADME, cell-based
Outline: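 HeLa cells (1×10⁵ per well) incubated 5 h with compound at 100 μM. Cell-free supernatant mixed 1:1 with Griess reagent for 10 min; absorbance at 540 nm; nitrite quantified against NaNO₂ standard curve.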

[6] = target: 72 kDa type IV collagenase (Homo sapiens, UniProt P08253); test: Inhibition of recombinant human MMP2 catalytic domain (Tyr110 to Asp452 residues) preincubated for 45 mins followed by […] substrate addition by fluorescence assay
Outline: (§3)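 Fluorometric kit assay: enzyme added to assay buffer equilibrated to 37 °C, then inhibitor (NNGH as kit control) added and preincubated 45 min at 37 °C; fluorogenic substrate added to start reaction; fluorescence read at Ex/Em 328/420 nm.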

Thoracic aorta = test: Anti-angiogenic activity against Sprague-Dawley rat thoracic aorta assessed as reduction in microvessel outgrowth arising fron aortic rings at 5 uM after 6 days by inverted microscopic method; type: functional, tissue-based
Outline: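 Thoracic aortas from 6-week-old male Sprague Dawley rats, perivascular tissue removed, cut into ~1 mm rings and embedded in Matrigel-coated wells. Rings treated with compound at 5 μM, vehicle control included, 6 days at 37 °C, 5% CO₂. Microvessel outgrowth imaged by inverted microscope; inhibition rate counted.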

[7] = Antiproliferative activity against human ES2 cells after 48 hrs by MTT assay; type: functional, cell-based; conditions: ES-2, 48 h; outline: as §1
MDA-MB-231 = test: Antiproliferative activity against human MDA-MB-231 cells after 48 hrs by MTT assay; type: functional, cell-based; conditions: MDA-MB-231, 48 h; outline: as §1
[8] = target: Matrix metalloproteinase-9 (Homo sapiens, UniProt P14780); test: Inhibition of recombinant human MMP9 (Phe107 to Pro449 residues) expressed in Escherichia coli preincubated for 45 mins followed by […] substrate addition by fluorescence assay; outline: as §3
A549 = test: Antiproliferative activity against human A549 cells after 48 hrs by MTT assay; type: functional, cell-based; conditions: A549, 48 h; outline: as §1
HeLa [9] = test: Antimigratory activity against human HeLa cells assessed as reduction in wound closure at 1 uM by inverted microscopic method; type: functional, cell-based; conditions: TDE = time-dependent effect
Outline: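 2×10⁵ HeLa cells per well grown to confluence; pipette tip scratch made, cells treated with 1 μM compound and allowed to migrate; wound imaged by inverted microscope at 0, 12, 24 and 48 h, wound closure quantified.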

HeLa [10] = test: Antimigratory activity against human HeLa cells at 1 uM after 24 hrs using crystal violet staining by inverted microscopic based transwell chamber assay; type: functional, cell-based
Outline: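 Uncoated Transwell chambers, 8 μm pore. 5×10⁴ HeLa cells seeded in upper chamber with compound (1 μM) in RPMI1640 containing 1% FBS; 10% FBS below as chemoattractant. 24 h at 37 °C; upper-side cells removed, membrane methanol-fixed 10 min, 0.5% crystal violet stained, migrated cells counted under inverted microscope.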

[11] = Cytotoxicity against HUVEC after 48 hrs by MTT assay; type: cell-based; conditions: human, HUVEC cells; outline: as §1
H22 = test: Antitumor activity against […] xenografted in Kunming mouse assessed as increase in mouse survival rate at 100 mg/kg/day, ig once daily for 10 days relative to control; type: functional
Outline: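 Female Kunming mice (20±2 g, 4–6 weeks), randomized 10 per group, were inoculated subcutaneously with H22 cells (4 × 10⁷/mL) on day 0. Dosing was intragastric, once daily for ten days, with a PBS/5% DMSO vehicle group and a positive-control group. Body weight was recorded before each dose, and survival was checked daily. Mean survival time was compared with vehicle.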

Mus musculus [12] = test: Toxicity in Kunming mouse xenografted with […] assessed as increase in body weight at 100 mg/kg/day, ig once daily for 10 days; type: organism-based; conditions: in vivo, po, 240 h; outline: as §2

Sequence of Matrix metalloproteinase-9 (P14780 whole entry): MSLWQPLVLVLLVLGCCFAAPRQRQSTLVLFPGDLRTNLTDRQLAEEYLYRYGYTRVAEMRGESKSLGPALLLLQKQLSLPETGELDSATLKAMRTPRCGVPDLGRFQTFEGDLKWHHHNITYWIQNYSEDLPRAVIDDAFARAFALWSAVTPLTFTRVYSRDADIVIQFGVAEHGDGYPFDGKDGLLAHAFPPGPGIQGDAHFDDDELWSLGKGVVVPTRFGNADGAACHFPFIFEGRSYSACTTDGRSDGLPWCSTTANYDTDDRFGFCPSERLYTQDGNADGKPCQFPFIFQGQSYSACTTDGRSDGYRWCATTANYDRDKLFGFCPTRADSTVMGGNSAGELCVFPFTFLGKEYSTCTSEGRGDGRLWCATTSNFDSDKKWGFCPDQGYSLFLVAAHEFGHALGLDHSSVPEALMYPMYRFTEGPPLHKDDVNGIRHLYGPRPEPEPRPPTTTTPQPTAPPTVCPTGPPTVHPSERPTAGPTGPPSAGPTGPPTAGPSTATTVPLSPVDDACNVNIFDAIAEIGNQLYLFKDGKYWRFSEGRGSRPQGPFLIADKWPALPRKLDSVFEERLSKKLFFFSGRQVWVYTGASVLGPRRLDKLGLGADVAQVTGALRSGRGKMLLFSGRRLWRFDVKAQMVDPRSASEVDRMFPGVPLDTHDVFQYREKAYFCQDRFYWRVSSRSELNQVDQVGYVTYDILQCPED
Sequence of 72 kDa type IV collagenase (P08253 whole entry, the tested form may be a part): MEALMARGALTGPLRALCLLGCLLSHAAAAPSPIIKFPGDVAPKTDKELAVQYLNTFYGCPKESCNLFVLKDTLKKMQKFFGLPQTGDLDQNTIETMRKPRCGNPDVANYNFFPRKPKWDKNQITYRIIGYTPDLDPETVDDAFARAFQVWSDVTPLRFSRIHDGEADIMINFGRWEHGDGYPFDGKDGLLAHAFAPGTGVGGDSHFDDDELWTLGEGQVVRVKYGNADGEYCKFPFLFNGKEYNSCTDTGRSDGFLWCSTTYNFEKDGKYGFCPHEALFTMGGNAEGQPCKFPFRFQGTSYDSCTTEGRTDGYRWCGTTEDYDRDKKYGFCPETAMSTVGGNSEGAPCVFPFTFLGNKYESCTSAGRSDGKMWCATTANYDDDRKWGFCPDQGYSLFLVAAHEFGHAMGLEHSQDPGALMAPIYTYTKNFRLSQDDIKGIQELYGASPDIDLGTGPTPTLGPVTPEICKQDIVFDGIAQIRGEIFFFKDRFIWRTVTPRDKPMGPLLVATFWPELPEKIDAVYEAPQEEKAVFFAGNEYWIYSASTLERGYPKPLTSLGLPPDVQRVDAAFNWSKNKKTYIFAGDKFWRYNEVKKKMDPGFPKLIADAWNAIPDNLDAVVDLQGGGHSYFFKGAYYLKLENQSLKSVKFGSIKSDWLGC

Row | Compound | IC50 (MCF7) [µM] | Activity (HeLa [1]) | Activity (HUVEC) | IC50 (HeLa [2]) [µM] | IC50 (K562) [µM] | Activity (HeLa [3]) | Activity (Mus musculus [4]) | Nitrite concentration (HeLa [5]) [µM] | IC50 [6] [µM] | Activity (Thoracic aorta) | IC50 [7] [µM] | IC50 (MDA-MB-231) [µM] | IC50 [8] [µM] | IC50 (A549) [µM] | Activity (HeLa [9]) | Activity (HeLa [10]) | CC50 at 48 h [11] [µM] | Activity (H22) | Activity (Mus musculus [12])
1 | O=C(N[C@H]1C[C@@H](C(=O)NO)N(S(=O)(=O)c2ccc(Oc3ccccc3)cc2)C1)c1ccc2no[n+]([O-])c2c1 | 4.19 | Active | Active | 3.82 | 3.56 | Active | Toxic | 34.43 | 0.102 | Active | 7.47 | 7.01 | 0.162 | 5.1 | Tde | Active | 32.5 | 40.48% | 
2 | COc1ccc(/C=C/C(=O)N2C[C@@H](NC(=O)c3cccnc3)C[C@H]2C(=O)NO)cc1OC | > 200 | Active | Active | 185 | > 200 | Active |  |  | 0.266 | Active | > 200 | > 200 | 0.36 | 78.2 |  | Active | 39.8 | Active | Toxic
3 | O=C(N[C@H]1C[C@@H](C(=O)NO)N(S(=O)(=O)c2ccc(Oc3ccccc3)cc2)C1)c1cccc2no[n+]([O-])c12 | 13 | Active | Active | 7.24 | 4.58 | Active |  | 27.87 | 0.182 | inactive | 8.26 | 4.19 | 0.242 | 21.5 |  |  | 37.2 |  | 
4 | COc1ccc(/C=C/C(=O)N2C[C@@H](NC(=O)c3cccc4no[n+]([O-])c34)C[C@H]2C(=O)NO)cc1OC | 23.4 | Active | Active | 14.1 | 11.2 | Active |  | 25.51 | 0.414 | inactive | 17.4 | 16.5 | 0.524 | 25.6 |  |  | 42.3 |  | 
5 | COc1ccc(/C=C/C(=O)N2C[C@@H](NC(=O)c3ccc4no[n+]([O-])c4c3)C[C@H]2C(=O)NO)cc1OC | 10.7 | Active | Active | 6.49 | 4.61 | Active |  | 33.11 | 0.345 | Active | 14.1 | 9.81 | 0.388 | 13.2 |  |  | 36.3 |  | 

— ChEMBL document CHEMBL4229514, “Synthesis and biological evaluation of novel benzofuroxan-based pyrrolidine hydroxamates as matrix metalloproteinase inhibitors with nitric oxide releasing activity” (Bioorg Med Chem, 2018)
